ChEMBL document CHEMBL3085708, “Identification and profiling of 3,5-dimethyl-isoxazole-4-carboxylic acid [2-methyl-4-((2S,3'S)-2-methyl-[1,3']bipyrrolidinyl-1'-yl)phenyl] amide as histamine H(3) receptor antagonist for the treatment of depression” (Bioorg Med Chem Lett, 2013)
pIC50: −log10 of the molar value.

Key:
[1] = Toxicity in guinea pig heart assessed as decrease in ventricular contraction at 10 uM relative to control; assay type: tissue-based, Cavia porcellus, Cardiac ventricle
[2] = AUC (0 to infinity) in OF1 mouse plasma at 2 mg/kg, iv; assay type: ADME, organism-based; parameters: time infinity, dose 2 mg/kg, route intravenous
Summary of the method: (§1)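 Single-dose PK; male OF1 mice and male Sprague-Dawley rats, 2 mg/kg iv and 10 mg/kg po. Mouse vehicles: iv 50% 1-methyl-2-pyrrolidinone in saline (1.0 mg/mL); po 5% DMSO/0.5% MC/0.2% Tween80 (1.0 mg/mL). Rat vehicles: iv saline (0.5 mg/mL); po 0.5% MC/0.2% Tween80 (1.0 mg/mL). Plasma and brain exposure read as AUC0-∞ and t1/2.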

Hepatocyte = assay: Intrinsic clearance in human hepatocytes measured per 10^6 cells; assay type: ADME, cell-based
Summary of the method: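 Intrinsic clearance in human hepatocytes, expressed as mL h−1 per 10^6 hepatocytes, n = 4.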

Salmonella typhimurium = assay: Genotoxicity in Salmonella typhimurium at 3 to 1000 ug/mL by Ames-2 test; assay type: toxicity, organism-based; settings: salmonella enterica subsp. enterica serovar typhimurium
Summary of the method: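 Ames II bacterial mutagenicity test over 3 to 1000 µg/mL.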

[3] = Drug metabolism in rat liver microsomes; assay type: ADME; settings: read-out: Drug metabolism
Cytochrome P450 2C19 = Cytochrome P450 2C19 (Homo sapiens, UniProt P33261); assay: Inhibition of CYP2C19 (unknown origin) after 4 hrs; assay type: ADME
Mus musculus [4] = assay: Toxicity in mouse assessed as effect on motility at 30 mg/kg, po; assay type: organism-based; parameters: dose 30 mg/kg, route oral; settings: in vivo
Summary of the method: (§2)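 Acute oral group toxicity in mice: behavioural side effects scored (social interaction, motility, preconvulsant signs, convulsions, tremor) after single po doses of 30 and 100 mg/kg.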

[5] = Elimination half life in Sprague-Dawley rat brain at 10 mg/kg, po; assay type: ADME, organism-based; parameters: dose 10 mg/kg, route oral; settings: read-out: beta t1/2 (converted); summary of the method: as §1
[6] = Drug metabolism in dog plasma at 100 ng/ml after 4 hrs; assay type: ADME, cell-free, Canis lupus familiaris; settings: read-out: Drug metabolism
Summary of the method: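 Compound spiked into blank plasma of human, mouse, rat, rabbit, macaque and dog at 100 ng/ml, then incubated in a 37 °C water bath for up to 4 h; percent metabolized reported.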

[7] = Oral bioavailability in OF1 mouse at 10 mg/kg; assay type: ADME, organism-based; settings: in vivo
Summary of the method: (§3)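 Male OF1 mice given 2 mg/kg iv (50% 1-methyl-2-pyrrolidinone in saline, 1.0 mg/mL) and 10 mg/kg po (5% DMSO/0.5% MC/0.2% Tween80, 1.0 mg/mL); plasma and brain exposure measured; B/P ratio from iv AUC.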

[8] = AUC (0 to infinity) in OF1 mouse brain at 10 mg/kg, po; assay type: ADME, organism-based; parameters: time infinity, dose 10 mg/kg, route oral; summary of the method: as §1
[9] = molecular target: Voltage-gated inwardly rectifying potassium channel KCNH2 (Homo sapiens, UniProt Q12809); assay: Inhibition of human ERG current transfected in CHO cells by patch clamp assay; assay type: cell-based
Summary of the method: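 Whole-cell patch clamp on CHO cells, hERG current; IC50 from n = 4.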

[10] = Drug metabolism in human liver microsomes; assay type: ADME; settings: read-out: Drug metabolism
[11] = Elimination half life in Sprague-Dawley rat plasma at 2 mg/kg, iv; assay type: ADME, organism-based; parameters: dose 2 mg/kg, route intravenous; settings: read-out: beta t1/2 (converted); summary of the method: as §1
Mus musculus [12] = assay: Toxicity in mouse assessed as effect on social interaction at 30 mg/kg, po; assay type: organism-based; parameters: dose 30 mg/kg, route oral; settings: in vivo; summary of the method: as §2
[13] = Volume of distribution in OF1 mouse at 2 mg/kg, iv; assay type: ADME, organism-based; parameters: dose 2 mg/kg, route intravenous; settings: in vivo; summary of the method: as §3
[14] = Mutagenic activity in micronucleus (unknown origin) at 5 to 950 ug/mL in presence of human liver microsomes; assay type: toxicity
Summary of the method: (§4)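 In vitro micronucleus test; concentrations 5 to 950 µg/mL, run with and without metabolic activation by human liver microsomes.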

[15] = Mutagenic activity in micronucleus (unknown origin) at 5 to 950 ug/mL in absence of human liver microsomes; assay type: toxicity; summary of the method: as §4
[16] = Cmax in OF1 mouse brain at 10 mg/kg, po; assay type: ADME, organism-based; parameters: dose 10 mg/kg, route oral
Summary of the method: (§5)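 Oral PK at 10 mg/kg po in male OF1 mice (vehicle 5% DMSO/0.5% MC/0.2% Tween80, 1.0 mg/mL) and male Sprague-Dawley rats (vehicle 0.5% MC/0.2% Tween80, 1.0 mg/mL). Cmax and tmax taken from plasma and brain concentration–time profiles.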

[17] = Cmax in Sprague-Dawley rat brain at 10 mg/kg, po; assay type: ADME, organism-based; parameters: dose 10 mg/kg, route oral; summary of the method: as §5

Chain of Voltage-gated inwardly rectifying potassium channel KCNH2 (Q12809 whole entry): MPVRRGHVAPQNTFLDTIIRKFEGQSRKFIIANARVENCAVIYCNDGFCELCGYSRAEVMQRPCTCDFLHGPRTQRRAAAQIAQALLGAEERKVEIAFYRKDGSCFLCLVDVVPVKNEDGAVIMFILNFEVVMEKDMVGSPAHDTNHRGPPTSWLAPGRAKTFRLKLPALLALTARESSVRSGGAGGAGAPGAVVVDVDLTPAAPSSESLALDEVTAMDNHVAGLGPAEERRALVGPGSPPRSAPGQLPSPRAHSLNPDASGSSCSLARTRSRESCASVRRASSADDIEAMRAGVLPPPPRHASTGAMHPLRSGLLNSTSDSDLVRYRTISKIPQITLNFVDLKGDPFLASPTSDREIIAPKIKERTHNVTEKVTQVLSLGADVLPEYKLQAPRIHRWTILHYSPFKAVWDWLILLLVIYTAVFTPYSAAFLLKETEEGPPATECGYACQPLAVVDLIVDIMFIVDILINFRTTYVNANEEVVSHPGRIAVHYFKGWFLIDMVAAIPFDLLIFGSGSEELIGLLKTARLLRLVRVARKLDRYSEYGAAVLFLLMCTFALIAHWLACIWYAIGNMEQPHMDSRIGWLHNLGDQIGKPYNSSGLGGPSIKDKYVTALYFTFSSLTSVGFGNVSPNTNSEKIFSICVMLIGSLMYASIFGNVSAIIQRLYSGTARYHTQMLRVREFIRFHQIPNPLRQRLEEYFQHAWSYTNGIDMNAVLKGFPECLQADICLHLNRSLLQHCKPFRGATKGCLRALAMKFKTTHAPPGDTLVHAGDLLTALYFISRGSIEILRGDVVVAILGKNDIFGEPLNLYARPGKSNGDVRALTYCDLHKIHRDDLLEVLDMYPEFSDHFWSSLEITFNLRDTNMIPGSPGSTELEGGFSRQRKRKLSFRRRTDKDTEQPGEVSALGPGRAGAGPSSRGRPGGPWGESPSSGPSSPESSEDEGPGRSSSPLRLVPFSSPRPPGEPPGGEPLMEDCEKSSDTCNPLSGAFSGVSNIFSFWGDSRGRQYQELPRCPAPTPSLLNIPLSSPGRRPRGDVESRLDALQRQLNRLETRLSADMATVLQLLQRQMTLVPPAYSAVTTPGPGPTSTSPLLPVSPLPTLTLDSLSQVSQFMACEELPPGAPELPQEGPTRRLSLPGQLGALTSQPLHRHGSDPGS
Chain of Cytochrome P450 2C19 (P33261 whole entry): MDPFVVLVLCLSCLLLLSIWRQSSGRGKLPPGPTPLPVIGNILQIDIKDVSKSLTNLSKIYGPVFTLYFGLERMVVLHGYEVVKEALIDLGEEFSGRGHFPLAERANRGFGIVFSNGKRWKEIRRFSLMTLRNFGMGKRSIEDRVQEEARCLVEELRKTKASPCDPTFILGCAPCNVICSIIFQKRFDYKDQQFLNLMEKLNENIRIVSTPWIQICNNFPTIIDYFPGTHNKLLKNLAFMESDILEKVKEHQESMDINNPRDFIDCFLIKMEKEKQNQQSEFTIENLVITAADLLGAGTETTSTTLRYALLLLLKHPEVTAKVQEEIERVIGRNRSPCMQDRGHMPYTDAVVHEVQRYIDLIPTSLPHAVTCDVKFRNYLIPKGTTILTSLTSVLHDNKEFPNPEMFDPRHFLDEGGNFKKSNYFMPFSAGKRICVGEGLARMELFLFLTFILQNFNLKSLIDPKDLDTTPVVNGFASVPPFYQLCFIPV

Cc1cc(N2CC[C@H](N3CCC[C@@H]3C)C2)ccc1NC(=O)c1c(C)noc1C
inhibition at 10 µM [1]: 23%
AUC(0-inf) [2]: 670 ng·h/mL
CLH (Hepatocyte): 0.04 mL/h
Activity (Salmonella typhimurium): Non-toxic
metabolised [3]: < 5%
pIC50 (Cytochrome P450 2C19): < 4.00
Activity (Mus musculus [4]): Non-toxic
half-life [5]: 9.4 h
metabolised at 4 h, 100 ng/ml [6]: < 5%
bioavailability [7]: 57%
AUC(0-inf) [8]: 3100 ng·h/mL
pIC50 [9]: 4.43
metabolised [10]: < 5%
half-life [11]: 1.2 h
Activity (Mus musculus [12]): Non-toxic
Vd [13]: 1.7 L/kg
Activity [14]: Non-toxic
Activity [15]: Non-toxic
Cmax [16]: 2620 ng/mL
Cmax [17]: 599 ng/mL
